Test results taken from PMC5131535 (ACS chemical neuroscience, 2016).
pIC50: −log10 of the molar value. Several values for one entry are separate records, joined by “and”; a condition that tells them apart may be missing. Identical values can stand only once. Like-named read-outs stand apart in the source and are kept apart here.

How the values were obtained:
Kir7.1-M125R = target: T1, Kir7.1-M125R (Homo sapiens, UniProt O60928, M125R); assay: Tl+ flux assay in T-REx-HEK293 cells expressing Kir7.1-M125R; type: cell-based
T1 sequence (O60928 1-360 M125R): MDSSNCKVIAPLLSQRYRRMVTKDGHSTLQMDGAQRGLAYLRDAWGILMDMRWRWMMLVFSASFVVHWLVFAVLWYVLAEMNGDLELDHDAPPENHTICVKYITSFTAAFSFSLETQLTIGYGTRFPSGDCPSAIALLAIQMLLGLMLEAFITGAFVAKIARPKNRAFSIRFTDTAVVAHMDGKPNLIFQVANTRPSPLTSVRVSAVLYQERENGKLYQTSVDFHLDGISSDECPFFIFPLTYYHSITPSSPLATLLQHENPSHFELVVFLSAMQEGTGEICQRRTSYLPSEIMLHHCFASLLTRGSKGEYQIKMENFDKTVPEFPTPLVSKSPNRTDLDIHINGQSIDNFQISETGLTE
Summary of the method: (§1)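 Tetracycline-inducible stable T-REx-HEK-293 lines, induced overnight with 1 µg/ml tetracycline in DMEM/10% dialyzed FBS. Cells loaded 1 hr with 1.2 µM Thallos-AM in HBSS/20 mM HEPES pH 7.3 with 0.01% Pluronic F-127. Baseline fluorescence (ex 470, em 540 nm) read at 1 Hz before adding stimulus buffer with 1.8 mM Tl₂SO₄. Traces normalized to first point and vehicle-subtracted; slope taken 5–20 s post-Tl⁺; IC50 by nonlinear regression of CRCs.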

Kir7.1 [1] = target: T2, Kir7.1 (Homo sapiens, UniProt O60928, M125R); assay: Whole-cell patch clamp electrophysiology, Kir7.1; type: cell-based; details: Kir7.1 IC50 (Patch clamp), -120 mV
T2 sequence (O60928 1-360 M125R): T1 sequence (O60928 1-360 M125R)
Summary of the method: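 Human Kir7.1 (WT or mutant) was transiently co-transfected with EGFP into HEK-293T cells, which were replated next day on poly-L-lysine coverslips. Whole-cell clamp used bath 5 mM KCl, pH 7.4, and pipette 135 mM KCl, pH 7.3. Cells were held at −75 mV, stepped 500 ms to −120 mV, then ramped to 120 mV, every 5 s. Increasing test-compound doses were superfused, then BaCl₂ block; current read at −120 mV; variable-slope Hill fit, mean of n = 5.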

Kir1.1 = assay: Tl+ flux selectivity assay, Kir1.1; type: cell-based; details: Thallium flux, Kir7.1 over Kir1.1
Summary of the method: as §1

Kir2.1 [2] = target: T3, Kir2.1 (Homo sapiens, UniProt P63252); assay: Tl+ flux selectivity assay, Kir2.1; type: cell-based; details: Thallium flux, Kir7.1 over Kir2.1
T3 sequence (P63252 1-427): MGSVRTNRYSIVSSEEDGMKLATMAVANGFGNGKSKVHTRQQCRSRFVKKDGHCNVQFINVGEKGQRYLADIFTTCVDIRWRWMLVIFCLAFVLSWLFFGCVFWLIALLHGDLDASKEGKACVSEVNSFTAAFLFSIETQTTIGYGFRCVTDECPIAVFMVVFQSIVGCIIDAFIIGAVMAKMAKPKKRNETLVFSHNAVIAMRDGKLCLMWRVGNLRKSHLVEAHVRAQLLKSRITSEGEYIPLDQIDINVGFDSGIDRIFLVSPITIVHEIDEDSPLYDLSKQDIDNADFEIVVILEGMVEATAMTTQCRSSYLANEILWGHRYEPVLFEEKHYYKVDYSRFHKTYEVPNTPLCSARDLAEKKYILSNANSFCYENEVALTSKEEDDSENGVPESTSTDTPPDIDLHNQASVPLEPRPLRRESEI
Summary of the method: as §1

Kir2.2 = target: T4, Kir2.2 (Homo sapiens, UniProt Q14500); assay: Tl+ flux selectivity assay, Kir2.2; type: cell-based; details: Thallium flux, Kir7.1 over Kir2.2
T4 sequence (Q14500 1-433): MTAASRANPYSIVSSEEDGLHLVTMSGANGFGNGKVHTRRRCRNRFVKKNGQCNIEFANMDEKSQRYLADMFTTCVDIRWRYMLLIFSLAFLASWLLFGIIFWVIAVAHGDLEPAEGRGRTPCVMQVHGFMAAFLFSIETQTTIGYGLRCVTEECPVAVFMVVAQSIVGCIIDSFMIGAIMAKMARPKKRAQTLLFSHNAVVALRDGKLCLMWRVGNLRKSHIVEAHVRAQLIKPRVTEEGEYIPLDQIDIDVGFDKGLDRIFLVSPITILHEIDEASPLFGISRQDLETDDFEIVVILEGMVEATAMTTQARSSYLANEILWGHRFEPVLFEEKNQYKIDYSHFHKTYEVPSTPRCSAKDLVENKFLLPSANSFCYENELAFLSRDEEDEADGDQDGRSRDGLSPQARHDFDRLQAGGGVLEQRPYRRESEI

Kir2.3 = target: T5, Kir2.3 (Homo sapiens, UniProt P48050); assay: Tl+ flux selectivity assay, Kir2.3; type: cell-based; details: Thallium flux, Kir7.1 over Kir2.3
T5 sequence (P48050 1-445): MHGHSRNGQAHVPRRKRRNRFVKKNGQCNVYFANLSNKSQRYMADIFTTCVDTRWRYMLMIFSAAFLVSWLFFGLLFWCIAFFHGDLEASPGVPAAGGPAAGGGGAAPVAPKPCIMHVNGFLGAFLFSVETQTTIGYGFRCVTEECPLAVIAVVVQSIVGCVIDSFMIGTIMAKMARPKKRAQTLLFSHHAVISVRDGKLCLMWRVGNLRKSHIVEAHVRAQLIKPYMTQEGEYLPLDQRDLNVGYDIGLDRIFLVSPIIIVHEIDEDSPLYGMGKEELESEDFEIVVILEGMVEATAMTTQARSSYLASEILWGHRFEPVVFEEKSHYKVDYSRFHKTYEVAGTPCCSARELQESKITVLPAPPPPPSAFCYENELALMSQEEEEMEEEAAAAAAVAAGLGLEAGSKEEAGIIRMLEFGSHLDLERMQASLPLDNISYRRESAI

Kir4.1 = target: T6, Kir4.1 (Homo sapiens, UniProt P78508); assay: Tl+ flux selectivity assay, Kir4.1; type: cell-based; details: Thallium flux, Kir7.1 over Kir4.1
T6 sequence (P78508 1-379): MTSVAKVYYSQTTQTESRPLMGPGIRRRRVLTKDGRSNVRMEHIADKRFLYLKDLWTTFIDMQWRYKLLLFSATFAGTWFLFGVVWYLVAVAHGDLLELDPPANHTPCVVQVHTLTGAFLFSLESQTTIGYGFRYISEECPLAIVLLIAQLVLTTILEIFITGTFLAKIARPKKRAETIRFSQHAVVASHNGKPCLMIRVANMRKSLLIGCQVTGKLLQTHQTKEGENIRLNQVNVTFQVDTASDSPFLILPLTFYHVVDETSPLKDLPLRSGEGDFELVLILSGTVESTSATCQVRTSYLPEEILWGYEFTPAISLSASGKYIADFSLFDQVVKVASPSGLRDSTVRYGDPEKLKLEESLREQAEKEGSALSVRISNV
Summary of the method: as §1

Kir6.2/SUR1 = Kir6.2/SUR1 (Homo sapiens, UniProt Q14654); assay: Tl+ flux selectivity assay, Kir6.2/SUR1; type: cell-based; details: Thallium flux, Kir7.1 over Kir6.2/SUR1
Summary of the method: as §1

[3] = Protein binding in plasma; details: rat
[4] = Protein binding in plasma; details: mouse
[5] = Protein binding in plasma; details: human
Kir7.1 [6] = details: read-out: Kir7.1 IC50 EP, cited from earlier work
ROMK [7] = details: read-out: ROMK IC50 EP, cited from earlier work
Kir2.1 [8] = target: T3, Kir2.1; details: read-out: Kir2.1 IC50; at pH 8.0; ref [24]; cited from earlier work
ROMK [9] = details: read-out: ROMK IC50 Tl+; ref [16]; cited from earlier work

Chain of Kir6.2/SUR1 (Q14654 whole entry): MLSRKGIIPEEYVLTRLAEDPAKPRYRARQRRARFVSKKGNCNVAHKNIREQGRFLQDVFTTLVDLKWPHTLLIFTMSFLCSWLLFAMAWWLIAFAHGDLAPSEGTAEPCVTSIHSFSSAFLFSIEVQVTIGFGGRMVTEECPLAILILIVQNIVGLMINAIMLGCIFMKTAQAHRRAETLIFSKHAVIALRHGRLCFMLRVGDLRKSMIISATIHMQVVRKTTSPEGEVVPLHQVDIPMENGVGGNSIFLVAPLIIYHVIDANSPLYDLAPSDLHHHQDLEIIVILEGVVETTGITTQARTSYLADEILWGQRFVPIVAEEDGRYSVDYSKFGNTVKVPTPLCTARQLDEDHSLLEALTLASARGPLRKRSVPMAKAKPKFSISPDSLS
Chain of Kir6.2/SUR1 (Q09428 whole entry partner): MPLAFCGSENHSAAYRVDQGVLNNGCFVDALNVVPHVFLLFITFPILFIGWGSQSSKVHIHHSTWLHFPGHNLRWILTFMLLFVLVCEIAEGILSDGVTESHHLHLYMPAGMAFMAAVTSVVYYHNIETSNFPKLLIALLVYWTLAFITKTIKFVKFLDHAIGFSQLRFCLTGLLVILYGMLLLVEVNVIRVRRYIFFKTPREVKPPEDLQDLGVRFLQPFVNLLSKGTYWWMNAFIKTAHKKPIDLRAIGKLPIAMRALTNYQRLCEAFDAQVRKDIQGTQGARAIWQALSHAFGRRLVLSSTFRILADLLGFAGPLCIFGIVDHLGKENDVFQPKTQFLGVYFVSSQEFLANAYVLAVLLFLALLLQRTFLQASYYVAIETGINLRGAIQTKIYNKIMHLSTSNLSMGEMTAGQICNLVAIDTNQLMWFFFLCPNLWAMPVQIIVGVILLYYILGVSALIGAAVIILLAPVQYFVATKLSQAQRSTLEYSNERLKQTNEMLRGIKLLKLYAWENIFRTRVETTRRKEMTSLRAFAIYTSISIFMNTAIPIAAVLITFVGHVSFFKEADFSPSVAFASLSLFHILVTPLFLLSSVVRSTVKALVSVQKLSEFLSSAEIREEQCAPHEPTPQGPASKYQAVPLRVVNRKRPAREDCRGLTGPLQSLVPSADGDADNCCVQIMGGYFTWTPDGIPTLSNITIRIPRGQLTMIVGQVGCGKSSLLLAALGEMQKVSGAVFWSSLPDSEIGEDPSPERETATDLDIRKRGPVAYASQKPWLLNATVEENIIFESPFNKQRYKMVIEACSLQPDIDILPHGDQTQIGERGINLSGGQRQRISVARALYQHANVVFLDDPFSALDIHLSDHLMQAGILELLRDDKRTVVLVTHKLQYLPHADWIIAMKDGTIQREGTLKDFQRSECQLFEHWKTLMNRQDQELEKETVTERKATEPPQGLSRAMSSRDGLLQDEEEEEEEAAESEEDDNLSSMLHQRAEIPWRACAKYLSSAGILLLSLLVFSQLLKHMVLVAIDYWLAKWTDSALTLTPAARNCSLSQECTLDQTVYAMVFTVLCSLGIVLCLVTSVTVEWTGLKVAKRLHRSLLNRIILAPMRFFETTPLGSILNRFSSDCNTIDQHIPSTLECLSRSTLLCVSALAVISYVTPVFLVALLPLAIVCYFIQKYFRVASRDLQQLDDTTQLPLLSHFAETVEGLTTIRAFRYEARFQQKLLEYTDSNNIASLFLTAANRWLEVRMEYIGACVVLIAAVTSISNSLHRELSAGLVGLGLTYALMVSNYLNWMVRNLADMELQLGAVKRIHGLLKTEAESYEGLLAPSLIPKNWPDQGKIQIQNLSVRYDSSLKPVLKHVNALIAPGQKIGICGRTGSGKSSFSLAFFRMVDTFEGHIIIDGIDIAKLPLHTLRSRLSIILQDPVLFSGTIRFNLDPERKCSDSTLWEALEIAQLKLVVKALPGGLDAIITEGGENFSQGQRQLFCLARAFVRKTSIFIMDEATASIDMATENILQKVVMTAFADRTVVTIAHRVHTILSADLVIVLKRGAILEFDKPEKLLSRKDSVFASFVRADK

## CC(C)(C)OC(=O)NC1CCN(Cc2cc(Cl)c3cccnc3c2O)CC1 [Compound 11, tert-Butyl (1-((5-chloro-8-hydroxyquinolin-7-yl)methyl)piperidin-4-yl)carbamate]
Kir7.1-M125R
  pIC50: 5.77
Kir7.1 [1]
  pIC50: 6.33
Kir1.1
  Kir Channel Selectivity (Fold) 1.1: >18 Fold
Kir2.1 [2]
  Kir Channel Selectivity (Fold) 2.1: >18 Fold
Kir2.2
  Kir Channel Selectivity (Fold) 2.2: >18 Fold
Kir2.3
  Kir Channel Selectivity (Fold) 2.3: >18 Fold
Kir4.1
  Kir Channel Selectivity (Fold) 4.1: >18 Fold
Kir6.2/SUR1
  Kir Channel Selectivity (Fold) 6.2: 1 Fold
[3]
  fraction unbound: 0.036
[4]
  fraction unbound: 0.056
[5]
  fraction unbound: 0.011

## COc1ccc(CNCc2cccc3ccccc23)cc1 [ML133]
Kir7.1 [6]; ref [24]
  pIC50: 4.48
ROMK [7]; ref [24]
  pIC50: < 3.52
Kir2.1 [8]
  pIC50: 6.52

## O=[N+]([O-])c1ccc(CN2CCOCCOCCN(Cc3ccc([N+](=O)[O-])cc3)CCOCC2)cc1 [VU590]
Kir7.1 [6]; ref [16]
  pIC50: ~5.10 and 5.10
ROMK [9]
  pIC50: 6.52
ROMK [7]; ref [16]
  pIC50: 6.62
